{"source": "paper PMC5573236", "about": "(Oncogene, 2008)", "key": {"[1]": {"tested_on": "LNCaP cells", "experiment": "MTT proliferation assay, LNCaP cells", "type": "cell-based"}, "[2]": {"tested_on": "MCF-7 cells", "experiment": "MTT proliferation assay, MCF-7 cells", "type": "cell-based", "settings": "same concentrations as used for Protac-B"}, "[3]": {"tested_on": "T47D cells", "experiment": "MTT proliferation assay, T47D cells", "type": "cell-based", "settings": "same concentrations as used for Protac-B"}, "[4]": {"tested_on": "estrogen receptor-α (ERα)", "settings": "estradiol stimulation; ref Pink and Jordan, 1996; cited from earlier work"}, "[5]": {"molecular_target": "VHL-Elongin B-Elongin C protein complex (Homo sapiens, UniProt P40337+Q15369+Q15370)", "experiment": "Fluorescence polarization competitive binding assay with VHL", "settings": "FP competition assay; negative control"}, "[6]": {"tested_on": "PC-3 cells", "experiment": "MTT proliferation assay, PC-3 cells", "type": "cell-based", "settings": "72 h, same concentrations as used on LNCaP cells", "procedure,_shortened": "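Cells were grown in phenol-red-free RPMI 1640 with 10% FBS, 37 °C, 5% CO2, and seeded at 10 000/well. Test compound or free hormone at matched concentrations was added 24–48 h after plating; the PC-3 exposure was 72 h. MTT read-out: medium removed, DMSO solubilisation, absorbance 550 nm. Single triplicate experiment, representative of three.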"}, "[7]": {"tested_on": "androgen receptor (AR)", "experiment": "Western blot of AR protein levels in LNCaP cells", "type": "cell-based", "settings": "72 h, increasing concentrations that inhibited proliferation"}, "[8]": {"tested_on": "LNCaP cells", "experiment": "Cell cycle profile by flow cytometry", "type": "cell-based", "settings": "72 h, propidium iodide staining", "procedure,_shortened": "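LNCaP cells kept at 37 °C, 5% CO2, in phenol-red-free RPMI 1640 with 10% FBS. Plated at 30 000 cells per cm2 and treated from 24–48 h after plating. Trypsinised, pelleted at 250 g for 5 min, fixed in 70% ethanol and held at −20 °C. Just before acquisition, stained with 3.4 mM sodium citrate, 0.3% Triton X-100, propidium iodide 0.1 mg/ml and RNase A 20 μg/ml, then run on a flow cytometer.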"}}, "data": [{"compound": "C[C@]12CCC(=O)C[C@@H]1CC[C@@H]1[C@@H]2CC[C@]2(C)[C@@H](O)CC[C@@H]12", "note": "[DHT, dihydroxytestosterone]", "values": [{"measurement": "effect on LNCaP cell proliferation", "setting": "[1]; DHT used at the IC50 of Protac-A (12.5 μM)", "value": "no effect"}]}, {"compound": "C[C@]12CC[C@@H]3c4ccc(O)cc4CC[C@H]3[C@@H]1CC[C@@H]2O", "note": "[estradiol, 17β-estradiol]", "values": [{"measurement": "effect on proliferation of MCF-7 cells", "setting": "[2]", "value": "no effect"}, {"measurement": "effect on proliferation of T47D cells", "setting": "[3]", "value": "no effect"}, {"measurement": "decrease in ERα levels", "setting": "[4]", "value": "approximately 50%"}]}, {"compound": "H-Leu-Ala-Ala-Tyr-Ile-Gly-Gly-[D-Arg]9-OH [mutant pentapeptide-G-G-(Arg)9]", "values": [{"measurement": "binding to VHL", "setting": "[5]", "value": "did not detectably bind"}]}, {"compound": "Leu-Ala-Pro(OH)-Tyr-Ile-Gly-Gly-(D-Arg)9 [Protac-AA]", "values": [{"measurement": "increase of activity (IC50, LNCaP) over Protac-A", "setting": "[1]; 72 h and 144 h", "value": "three to seven"}, {"measurement": "effect on proliferation of PC-3 cells", "setting": "[6]", "value": "not affected"}, {"measurement": "AR protein levels in LNCaP cells", "setting": "[7]", "value": "reduced"}, {"measurement": "cell cycle effect in LNCaP cells", "setting": "[8]", "value": "cell cycle arrest in G1"}]}]}
